According to ChEMBL document CHEMBL4706641, “Novel Carboline Fungal Histone Deacetylase (HDAC) Inhibitors for Combinational Treatment of Azole-Resistant Candidiasis” (J Med Chem, 2021):
pIC50: −log10 of the molar value. ≈ marks a conversion by molar mass, not a printed value. Calls of active or inactive are those of the source. The calls are words filed in the database; no cut-off is given here.

Key:
[1] = test system: Candida albicans; test: Inhibition of biofilm formation in Candida albicans 0304103 at 0.12 to 64 ug/ml incubated for 24 hrs by XTT reduction assay; assay type: functional, organism-based; settings: dose 0.12-64 µg/ml
Procedure, shortened: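 C. albicans 0304103 at 1.0 × 10⁶ CFU/mL in RPMI 1640 allowed to adhere 90 min at 37 °C, washed with PBS, then fresh medium with fluconazole 2–32 μg/mL and/or compound 0.12–64 μg/mL added; 24 h at 37 °C. Biofilm metabolic activity by XTT reduction, OD490. Three independent experiments.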

[2] = Toxicity in HUVEC in presence of fluconazole; assay type: cell-based; settings: human, HUVEC cells
[3] = test system: Candida albicans; test: Antifungal activity against Candida albicans 0304103 infected in ICR mouse model of candidiasis assessed as reduction in kidney fungal burden at 10 mg/kg, ip dosed 24 hrs post infection and co-treated with 1 mg/kg, ip fluconazole and measured after 5 days; assay type: functional, organism-based; settings: time 5.0 day
[4] = test system: Cryptococcus neoformans; test: Synergistic antifungal activity against Cryptococcus neoformans assessed as potentiation of VRC antifungal activity by measuring VRC incubated for 48 hrs in presence of fluconazole by checkerboard microdilution assay; assay type: functional, organism-based
[5] = molecular target: Histone deacetylase 1 (Homo sapiens, UniProt Q13547); test: Inhibition of human HDAC1 pre-incubated for 5 mins before substrate addition and measured after 30 mins by fluorescence based assay
[6] = test system: Candida albicans; test: Antifungal activity against Candida albicans 10061 incubated for 48 hrs by microdilution assay; assay type: functional
Procedure, shortened: (§1)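 Checkerboard broth microdilution per CLSI M27-A3 (modified), clinical Candida isolates. Exponential cells in RPMI 1640 (MOPS-buffered) at 10³ cells/mL; fluconazole 0.25–64 μg/mL crossed with test compound 2–64 μg/mL (final). 48 h at 35 °C; OD630 read with background subtracted. MIC80 = 80% growth inhibition; FICI ≤0.5 synergy, >4 antagonism.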

[7] = test system: Candida albicans; test: microbe, parasite or virus in culture; assay type: functional, 0304103; settings: Candida albicans, 0304103; time 48 hrs; read-out: MIC80
[8] = test system: [Candida] auris; test: Synergistic antifungal activity against Candida auris assessed as potentiation of VRC antifungal activity by measuring VRC incubated for 48 hrs in presence of fluconazole by checkerboard microdilution assay; assay type: functional, organism-based; settings: Candidozyma auris
[9] = test system: Candida albicans; test: Synergistic antifungal activity against Candida albicans 9884 assessed as potentiation of fluconazole antifungal activity by measuring FICI incubated for 48 hrs in presence of fluconazole by checkerboard microdilution assay; assay type: functional
Procedure, shortened: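 Checkerboard broth microdilution per CLSI M27-A3 (modified), clinical Candida isolates. 48 h at 35 °C; OD630 read with background subtracted. MIC80 = 80% growth inhibition; FICI ≤0.5 synergy, >4 antagonism.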

[10] = test system: Candida albicans; test: Synergistic antifungal activity against Candida albicans 0304103 assessed as potentiation of fluconazole antifungal activity by measuring FICI incubated for 48 hrs in presence of fluconazole by checkerboard microdilution assay; assay type: functional; procedure, shortened: as §1
[11] = test system: Candida albicans; test: Antifungal activity against Candida albicans 9884 incubated for 48 hrs by microdilution assay; assay type: functional; procedure, shortened: as §1
[12] = test system: Candida albicans; test: Antifungal activity against Candida albicans 0304103 infected in ICR mouse model of candidiasis assessed as reduction in kidney fungal burden at 10 mg/kg, ip dosed 24 hrs post infection and measured after 5 days; assay type: functional, organism-based; settings: time 5.0 day
[13] = test system: Candida albicans; test: Down regulation of CDR1 mRNA expression in Candida albicans 0304103 at 32 ug/ml incubated for 24 hrs in presence of 32 ug/ml fluconazole by RT-PCR analysis; assay type: functional; settings: dose 32.0 µg/ml
Procedure, shortened: (§2)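 C. albicans 0304103 (initial 1 × 10⁶ cells/mL) treated with DMSO, fluconazole 32 μg/mL, compound 32 μg/mL, or both in YEPD medium, 35 °C for 24 h. Total RNA extracted, reverse transcribed, real-time PCR for 40 cycles; fold change by 2^−ΔΔCt with ACT1 as internal control.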

[14] = test system: Candida albicans; test: Synergistic antifungal activity against Candida albicans 0304103 at 32 ug/ml incubated for 48 hrs in presence of 32 ug/ml fluconazole by microdilution assay; assay type: functional, organism-based; settings: dose 32.0 µg/ml
[15] = test system: Cryptococcus neoformans; test: Synergistic antifungal activity against Cryptococcus neoformans assessed as potentiation of ITC antifungal activity by measuring ITC incubated for 48 hrs in presence of fluconazole by checkerboard microdilution assay; assay type: functional, organism-based
[16] = test system: Candida albicans; test: Synergistic antifungal activity against Candida albicans 4108 incubated for 48 hrs in presence of fluconazole by microdilution assay; assay type: functional; procedure, shortened: as §1
[17] = test system: Candida albicans; test: Synergistic antifungal activity against Candida albicans 9884 assessed as fluconazole MIC incubated for 48 hrs in presence of fluconazole by microdilution assay (reference value: fluconazole alone MIC = >[…] ug/ml); assay type: functional
[18] = test system: Pichia kudriavzevii; test: Antifungal activity against Candida krusei 10153 incubated for 48 hrs by microdilution assay; assay type: functional; procedure, shortened: as §1
[19] = test system: Candida albicans; test: Down regulation of ERG11 mRNA expression in Candida albicans 0304103 at 32 ug/ml incubated for 24 hrs in presence of 32 ug/ml fluconazole by RT-PCR analysis; assay type: functional; settings: dose 32.0 µg/ml; procedure, shortened: as §2
[20] = test system: Candida tropicalis; test: Synergistic antifungal activity against Candida tropicalis assessed as potentiation of VRC antifungal activity by measuring VRC incubated for 48 hrs in presence of fluconazole by checkerboard microdilution assay; assay type: functional, organism-based

Chain of Histone deacetylase 1 (Q13547 whole entry): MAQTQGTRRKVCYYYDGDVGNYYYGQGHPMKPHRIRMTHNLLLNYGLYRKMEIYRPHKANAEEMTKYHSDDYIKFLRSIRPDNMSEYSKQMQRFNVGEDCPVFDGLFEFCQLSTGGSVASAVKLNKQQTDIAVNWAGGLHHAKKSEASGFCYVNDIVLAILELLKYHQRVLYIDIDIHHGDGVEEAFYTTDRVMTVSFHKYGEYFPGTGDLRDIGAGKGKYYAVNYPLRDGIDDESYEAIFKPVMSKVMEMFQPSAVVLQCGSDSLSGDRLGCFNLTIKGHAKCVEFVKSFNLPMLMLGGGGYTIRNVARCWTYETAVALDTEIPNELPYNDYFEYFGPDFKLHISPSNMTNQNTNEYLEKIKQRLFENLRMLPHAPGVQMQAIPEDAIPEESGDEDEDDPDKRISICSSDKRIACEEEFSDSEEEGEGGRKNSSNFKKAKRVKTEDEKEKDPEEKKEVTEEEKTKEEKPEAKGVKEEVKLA

O=C(Cc1ccc(OCCCn2c3c(c4cccc(Cl)c42)CCNC3)cc1)NO
inhibition [1]: inactive
pIC50 [2]: 4.91
Activity [3]: Active
Activity [4]: inactive
pIC50 [5]: 5.65
MIC80 [6]: > 64 µg/mL
MIC80 [7]: 0.25 µg/mL (≈ 0.604 µM)
Activity [8]: Active
fractional inhibitory concentration index (FICI) [9]: 0.039
fractional inhibitory concentration index (FICI) [10]: 0.035
MIC80 [11]: 64 µg/mL (≈ 155 µM)
Activity [12]: inactive
Activity [13]: Active
Activity [14]: Active
Activity [15]: inactive
MIC80 [16]: 2 µg/mL
MIC80 [17]: 0.5 µg/mL
MIC80 [18]: 64 µg/mL (≈ 155 µM)
Activity [19]: Active
Activity [20]: Active
